The source made the active and inactive calls. The rule behind the calls is not given here.
Tests used:
[1] = Cytotoxicity against human QGY cells by MTT assay; format: functional, cell-based
In short: (§1)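 Cells run without irradiation; cytotoxicity read by microculture tetrazolium–formazan (MTT) method, reported as IC50.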

K562 = test: Cytotoxicity against human K562 cells by MTT assay; format: functional, cell-based; in short: as §1
HeLa = test: Cytotoxicity against human HeLa cells by MTT assay; format: functional, cell-based; in short: as §1
P388 = test: Cytotoxicity against mouse P388 cells by MTT assay; format: functional, cell-based; in short: as §1
A549 = test: Cytotoxicity against human A549 cells by SRB assay; format: functional, cell-based
In short: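 Cells run without irradiation; cytotoxicity read by sulforhodamine B dye staining, reported as IC50.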

DNA [2] = test: Binding affinity to calf thymus DNA by fluorescence quenching technique; format: nucleic-acid assay; details: Bos taurus
In short: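 Calf-thymus DNA held at 50 µM with compound at […] in Tris–HCl (30 mM, pH 7.5); matching compound-only samples served as controls. Solutions […] 1 day at 25 °C in the dark, then fluorescence wavelength and intensity area measured.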

DNA [3] = test: Binding affinity to calf thymus DNA by circular dichroism spectra; format: nucleic-acid assay; details: Bos taurus
In short: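 CD spectra recorded on 10 µM compound with 100 µM calf-thymus DNA in Tris–HCl buffer (pH 7.0), 1-cm quartz cell, 200–600 nm; buffer-alone spectrum subtracted. DNA checked protein-free by A260/A280 1.8–1.9 and quantified from 260 nm absorbance.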

Escherichia coli [4] = test: Induction of DNA cleavage activity in Escherichia coli pBR322 DNA by gel electrophoresis
In short: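 Plasmid pBR322 DNA (25 ng/µL) incubated with compound at several concentrations in Tris–HCl (20 mM, pH 7.5), 25 °C, 12 h, no irradiation. Products resolved on 1% agarose with ethidium bromide staining; supercoiled (I), nicked (II), linear (III) forms scored; triplicate.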

Escherichia coli [5] = test: Induction of DNA photocleavage activity in Escherichia coli pBR322 DNA assessed as form 2 […] in presence of irradiation by gel electrophoresis
In short: (§2)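 pBR322 DNA (25 ng/µL) with compound at several concentrations in Tris–HCl (20 mM, pH 7.5), irradiated 2 h. Analysed on 1% agarose gel with ethidium bromide; supercoiled form I, nicked form II, linear form III; triplicate runs.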

Escherichia coli [6] = test: Induction of DNA photocleavage activity in Escherichia coli pBR322 DNA assessed as form 3 linear in presence of irradiation by gel electrophoresis; in short: as §2

Row | Kb (DNA [2]) | Activity (DNA [3]) | Activity (Escherichia coli [4]) | Activity (Escherichia coli [5]) | Activity (Escherichia coli [6]) | Compound | IC50 [1] | IC50 (K562) | IC50 (HeLa) | IC50 (P388) | IC50 (A549)
1 | 2.66 ×10⁵ /M | Active | inactive | Active | Active | Cc1oc2ccc3c(C)cc(=O)n(CCN(C)C)c3c2c1C | 72.7 µM | 55.7 µM | 39.1 µM | 51.5 µM | 30.4 µM
2 | 2.53 ×10⁵ /M | – | inactive | – | – | Cc1oc2ccc3c(C)cc(=O)n(CCCN(C)C)c3c2c1C | 74.9 µM | 71.1 µM | 35 µM | 45.3 µM | 29.6 µM
3 | 1.58 ×10⁵ /M | – | inactive | Active | Active | Cc1oc2ccc3c(C)cc(=O)n(CC(=O)NCCN(C)C)c3c2c1C | – | – | 20.7 µM | 14.5 µM | 20.4 µM

The remaining lines, values behind:

Row | Compound | Kb (DNA [2]) | Activity (DNA [3]) | Activity (Escherichia coli [4]) | Activity (Escherichia coli [5]) | Activity (Escherichia coli [6]) | IC50 [1] | IC50 (K562) | IC50 (HeLa) | IC50 (P388) | IC50 (A549)
4 | CCn1c(=O)cc(C)c2ccc3oc(C)c(C)c3c21 | 2.79 ×10⁵ /M | – | – | – | – | > 100 µM | > 100 µM | > 100 µM | > 100 µM | > 100 µM
5 | Cc1oc2ccc3c(C)cc(=O)n(CC[N+](C)(C)C)c3c2c1C | 3.18 ×10⁵ /M | – | – | – | – | – | – | 49.5 µM | – | –
6 | Cc1oc2ccc3c(C)cc(=O)n(CC#N)c3c2c1C | 2.06 ×10⁵ /M | – | – | – | – | > 100 µM | > 100 µM | > 100 µM | > 100 µM | > 100 µM
7 | Cc1oc2ccc3c(C)cc(=O)n(Cc4ccccc4)c3c2c1C | 3.15 ×10⁵ /M | – | – | – | – | > 100 µM | > 100 µM | > 100 µM | > 100 µM | > 100 µM
8 | Cc1oc2ccc3c(C)cc(=O)[nH]c3c2c1C | 2.57 ×10⁵ /M | – | inactive | Active | Active | 98.9 µM | > 100 µM | 89.2 µM | > 100 µM | 99.3 µM
9 | CCOC(=O)Cn1c(=O)cc(C)c2ccc3oc(C)c(C)c3c21 | 2.54 ×10⁵ /M | – | – | – | – | > 100 µM | > 100 µM | > 100 µM | > 100 µM | > 100 µM
10 | Cc1oc2ccc3c(C)cc(=O)n(CC(=O)O)c3c2c1C | 2.69 ×10⁵ /M | – | – | – | – | – | – | > 100 µM | – | –

From ChEMBL document CHEMBL1151790, “Novel angular furoquinolinones bearing flexible chain as antitumor agent: design, synthesis, cytotoxic evaluation, and DNA-binding studies” (Bioorg Med Chem, 2008)
